From ChEMBL document CHEMBL4513216, “Probing the Open Global Health Chemical Diversity Library for Multistage-Active Starting Points for Next-Generation Antimalarials” (ACS Infect Dis, 2020)

Assay: Toxicity liver stage against HepG2, at 10uM
Assay type: cell-based
Set-up: test concentration 10 uM, cell line HepG2-A16-CD81EGFP
Conditions: human, HepG2-A16-CD81EGFP cells; read-out: INHIBITION
Procedure, shortened: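 Uninfected HepG2-A16-CD81EGFP cells, 3 × 10^3 per well, 1536-well, plated on prespotted compound at 10 μM final, parasite-free screening media added to match infected plates; puromycin 10 μM positive, DMSO 0.5% negative; run in parallel with 48 h PbLuc assay at 37 °C, 5% CO2; viability by CellTiter-Glo luminescence, normalized to controls.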

| SMILES | cytotoxicity at 10 µM |
| --- | --- |
| O=C(CN1CCc2ccccc2C1)NCc1ccco1 | 6.32% |
| O[C@H]1COCCN(Cc2cccc3c2OCO3)C1 | -3.04% |
| CO[C@H]1COCCN(C(=O)c2ccc(F)cc2)C1 | 0.287% |
| CCOCc1nc(N2CCCC2)sc1C(=O)NCc1ccco1 | -1.89% |
| CCOCCCNC(=O)C1(C)CCC(=O)N1c1ccccc1OC (stereo unspecified) | 2.89% |
| CN1CCCN(c2ncnc(N3CCOCC3)c2N)CC1 | 1.08% |
| CN1CC[C@H](N(Cc2ccccc2)Cc2ccccc2)C[C@H](O)C1 | -5.96% |
| COC1CCN(C(=O)COC(C)=O)CC(=O)N(C)c2ccccc21 (stereo unspecified) | 3.17% |
| COc1ccc(C(=O)Nc2n[nH]c(C3CCCO3)n2)cc1 (stereo unspecified) | -2.46% |
| O=C(CNC(=O)c1c[nH]c2ccccc12)NCCCn1ccnc1 | -11.1% |
| CSCC(C)(O)CNS(=O)(=O)c1cccc(C)c1 (stereo unspecified) | -2.85% |
| CC(=O)N1CCN(c2cnnc(N3CCCC3)c2)CC1 | 8.19% |
| CCN1C(=O)CCCC12CCCN(C(=O)c1ccoc1C)C2 (stereo unspecified) | -11.8% |
| CCO[C@@H]1CC[C@H]2[C@H]1OCCN2C(=O)c1ccc(OC)c(F)c1 | 15.7% |
| CCN1CC2(CC1=O)CN(C(=O)N(C)C)CCN(S(C)(=O)=O)C2 (stereo unspecified) | -0.757% |
| CN(C)CCN1CCO[C@H]2CN(C(=O)C3CCOCC3)C[C@H]21 | 1.58% |
| CS(=O)(=O)N1CCO[C@@H]2CCN(C(=O)c3cccs3)CC[C@H]21 | -2.35% |
| O=C1CCCN1Cc1ncn2c1CN(C(=O)Cc1cccs1)CCC2 | 5.26% |
| COc1ccc(-n2nnc(C(=O)O)c2-c2ccccn2)cc1 | 13.7% |
| Cc1nc2c(N(C)Cc3ccnn3C)nc(N)nc2n1C | -7.42% |
| CCn1ncc(S(=O)(=O)NC(C)c2cc(OC)ccc2OC)c1C (stereo unspecified) | -4.48% |
| O=C(CCS(=O)(=O)c1ccccc1)NCCCn1cccn1 | 12% |
| COc1ccccc1OCCc1nnc(NC(=O)C2CC23CCC3)s1 (stereo unspecified) | 1.26% |

| SMILES | cytotoxicity at 10 µM |
| --- | --- |
| CC(=O)N1CCC(c2ncc(C(=O)Nc3ccc(F)cc3)c(C)n2)CC1 | 7.29% |
| COCCN1CCCC1c1ccnc(-c2ccccc2)n1 (stereo unspecified) | 1.09% |
| CC(C)c1nc(O)c2nnn(C[C@H]3CCCN(Cc4ccsc4)C3)c2n1 | 1.8% |
| Cc1nc(CCC(=O)NCC(N)=O)cc(C2CCNCC2)n1 | -3.03% |
| C[C@]1(O)CCN(Cc2c[nH]cn2)C[C@@H]1Oc1cccc(F)c1 | -5.72% |
| O=C(c1ccc2c(c1)CCC2)N1CC[C@H](O)[C@]2(CCCO2)C1 | -8.97% |
| Cc1ccc(C(=O)Nc2ccc3c(c2)N(C)CCN(C)C3)c(=O)[nH]1 | -2.17% |
| CS(=O)(=O)NC1CCN(C(=O)CCC2CCCO2)CC1 (stereo unspecified) | -0.367% |
| Cn1ccnc1CNC1CCCOc2c1ccc1ccccc21 (stereo unspecified) | 13.3% |
| CCc1nc2n(n1)CC(NCC1=Cc3ccc(OC)cc3OC1)CC2 (stereo unspecified) | 4.02% |
| CCNC(=O)CN(CC)C(=O)c1csc(Cc2ccccc2F)n1 | 7.6% |
| COC(=O)C(NC(=O)c1cc(C)ccc1C)c1cccnc1 (stereo unspecified) | -39.7% |
| CNS(=O)(=O)c1ccc(CNC(=O)NCc2cc[nH]n2)cc1 | 1.91% |
| CCN(CC)CCCC(C)NC(=O)c1ccccc1-n1cccn1 (stereo unspecified) | 15.9% |
| CCOCCC(=O)NCC(C)c1ccsc1 (stereo unspecified) | 15.1% |
| CC(NC(=O)COc1ccccc1I)C1CC1 (stereo unspecified) | 2.72% |
| CN1CCC(C(=O)N2CCCN(c3cccnn3)CC2)C1 (stereo unspecified) | -8.82% |
| Cc1cc(CNc2ccc(CC(=O)N(C)c3ccccc3)cc2)no1 | -13.9% |
| Cc1ccc(CNCc2c(C)nn(C)c2N(C)C)cn1 | 4.65% |
| O=C(NC1(c2nnn(CC3CCCO3)n2)CCCC1)c1ccccc1 (stereo unspecified) | 13.2% |
| O=C(CN1CCCC1Cn1cncn1)Nc1nccs1 (stereo unspecified) | 4.1% |
| Cn1cc(NC(=O)CCCc2cccs2)c(=O)n(C)c1=O | 5.55% |
| CCOC(C(=O)N1CCn2c(CC)nnc2C1)c1ccccc1 (stereo unspecified) | 4.48% |

| SMILES | cytotoxicity at 10 µM |
| --- | --- |
| O=C(c1cccnc1O)N(CCO)Cc1cc(Br)ccc1F | 6.27% |
| CCc1sc(-c2nnc(CNC(C)Cn3cc(C)cn3)o2)cc1C (stereo unspecified) | 0.493% |
| CC1(C)CN=C(N2CCN(CC3CCOC3)CC2)S1 (stereo unspecified) | 11.7% |
| CC(Cn1cccn1)NCC(=O)N(C)Cc1ccsc1 (stereo unspecified) | -7.32% |
| CC(=O)NCCc1ccc(S(=O)(=O)Nc2ccc(C)c(F)c2)s1 | 5.72% |
| CSCc1cc(C(=O)NC2(C#N)CC2)ccc1F | -10.5% |
| COc1ccccc1N1CCN(Cc2cnc3c(c2)c(C)nn3C)CC1 | -0.949% |
| Cc1nc(CNC(=O)Nc2ccc3c(c2)CCCN3C)sc1C | -3.68% |
| CCOC(=O)C1CCN(C(=O)Cc2c(C)nc(C)[nH]c2=O)CC1 | 16.6% |
| CCNC(=O)NC(=O)CN1CCOC(c2ccccc2Cl)C1 (stereo unspecified) | 6.58% |
| O=C(Nc1ccccn1)NC(CCCO)c1ccccc1 (stereo unspecified) | 3.72% |
| Cc1occc1C(=O)Nc1cc(N2CCNC2=O)ccc1Cl | 8.56% |
| CNc1nc(CNC(=O)Nc2ccccc2OC(C)C)cs1 | -12.1% |
| Cc1nc(CN2CCc3cncnc3C2)oc1C | -12% |
| CCc1nnc(C(C)N2CCCN(C(=O)Oc3ccccc3)CC2)o1 (stereo unspecified) | 2.79% |
| Cn1nc(CNc2ncccn2)c2c1CN(c1cnccn1)CC2 | -107% |
| O=S(=O)(C1CC1)N1CCc2ncnc(N3CCOCC3)c2CC1 | -109% |
| O=S(=O)(C1CC1)N1CCC2(COCc3cnc(-c4cccnc4)nc32)C1 (stereo unspecified) | -115% |
| Cn1cc(C2COC3(CCN(C(=O)c4cccc(O)c4)CC3)C2)cn1 (stereo unspecified) | -73.3% |
| c1cc(-c2nnn3c2COC(CNCc2nccs2)C3)ccn1 (stereo unspecified) | 1.94% |
| OCC1(CCOc2ccccc2)CCN(c2ccc(Cl)cn2)CC1 | -43.4% |
| O=C1NCCCc2[nH]c(Cc3cccc(Cl)c3)nc21 | 13% |
| Cc1cc(N2CCN(Cc3ccccc3)CC(O)C2)nc(N)n1 (stereo unspecified) | 1.06% |

| SMILES | cytotoxicity at 10 µM |
| --- | --- |
| Cc1cccn2c(CNC(C)CCn3cccn3)cnc12 (stereo unspecified) | 21.6% |
| CC(C)N1CCC(CC(=O)NCC2OCCc3ccccc32)CC1 (stereo unspecified) | -4.65% |
| COCc1cc(NCCc2ccc(OC)cc2)n2nccc2n1 | 0.266% |
| CN(Cc1cc(C(C)(C)C)n[nH]1)C(=O)CCC(=O)NC1CCCC1 | -2.12% |
| O=C(O)c1ccc(N2CCC(Oc3cccc(F)c3)CC2)nc1 | -60.7% |
| COc1ccccc1C(=O)N1CCN(C(=O)CCCc2cn[nH]c2)CC1 | 2.68% |
| O=C(NN1CCCc2ccccc21)c1c[nH]c(=O)[nH]1 | 8.73% |
| CC(=O)NCc1cc2n(n1)CCN(Cc1cc(-c3ccccc3)no1)C2 | 7.12% |
| Cc1cc(C)n(-c2ccc(C(=O)NCC(CO)Cc3ccco3)cc2)n1 (stereo unspecified) | 3.62% |
| Cc1nc(S(=O)(=O)N2CCc3[nH]nc(CCC(C)C)c3C2)cn1C | 10.2% |
| CCCOC1CCCN(C(=O)c2ccnnc2)C1 (stereo unspecified) | -20.6% |
| CCc1ocnc1C(=O)N1CCC2(CCCN(CC(C)(C)C)C2=O)C1 (stereo unspecified) | 7.79% |
| O=C1CCCc2occ(C(=O)N3CCCC4(CCNC4)C3)c21 (stereo unspecified) | 9.15% |
| CC(=O)Nc1ccc(Cl)c(C(=O)N(C)C(C)c2ccncn2)c1 (stereo unspecified) | -42.6% |
| COC(=O)CN1CCCn2nc(CCC(=O)N3CCCC3)cc2C1 | -204% |
| Cc1n[nH]c(C)c1C1COCCN1C(=O)c1ccc2c(c1)CCO2 (stereo unspecified) | -4.01% |
| CCC1CN(C(=O)c2cccc(OCc3cscn3)c2)CCO1 (stereo unspecified) | -7.51% |
| COCCN1CCCC1Cn1nc(C)cc1C (stereo unspecified) | 1.31% |
| CCn1ccnc1CN1CCCN(C(=O)c2cc(C)nn2CC)CC1 | -5.89% |
| c1cnnc(N2CCCC2CNCc2csc(-c3ccco3)n2)c1 (stereo unspecified) | -8.42% |
| COC(=O)c1ccc(N2CCN(CCN3CCOCC3)C(C)C2)cc1 (stereo unspecified) | -13.6% |
| Cc1nn(C)c(C)c1C1CCCN1Cc1nc(-c2ccco2)oc1C (stereo unspecified) | -4.27% |
| Cc1ccc(-n2nnc(C(=O)NS(C)(=O)=O)c2C2CC2)cc1 | -13.9% |

| SMILES | cytotoxicity at 10 µM |
| --- | --- |
| CCOc1cc(C)ccc1NC(=O)N(C)Cc1cnn(C)c1 | -7.15% |
| COc1ccc(CC(=O)N(C)Cc2nnc3ccccn23)cc1 | 5.44% |
| c1cc(CC2CCCNC2)nc(NCCc2cnccn2)c1 (stereo unspecified) | 3.64% |
| O=C([C@@H]1CC[C@@H]2[C@@H](CCN2CCOCc2ccccc2)O1)N1CCCC1 | -110% |
| CC(NCc1ccc(OCC(N)=O)cc1)c1ccc(Cl)cc1Cl (stereo unspecified) | 13.1% |
| CN(Cc1cccnc1)[C@@H]1CN(C(=O)NC2CC2)[C@@H]2CCCO[C@H]12 | 2.75% |
| O=C(CN1CC(c2nc(-c3cccs3)no2)C1)NCC1CCCO1 (stereo unspecified) | -1.47% |
| CN(C)CCOC1CC2(CCN(c3cnccn3)CC2)c2ccccc21 (stereo unspecified) | -2.69% |
| Cc1cc(C(=O)N2C[C@@H]3OCCN(CCN4CCCC4)[C@@H]3C2)c(C)o1 | -74.8% |
| O=C1CC(c2ccccc2)C2(CCN(C(=O)c3ccncc3F)CC2)N1 (stereo unspecified) | -76.9% |
| CS(=O)(=O)N1CCO[C@H]2[C@@H](Oc3ncccc3F)CC[C@@H]21 | -2.54% |
| O=C(NCC1OCCc2cn(CC3CCOCC3)nc21)c1ccncc1 (stereo unspecified) | -78% |
| CCOCc1nn(C)c2c1CN(Cc1cccs1)CC2 | -101% |
| Cc1oncc1C(=O)N1CCc2ncnc(-c3cnn(C)c3)c2CC1 | 7.07% |
| CC(C)CNC(=O)N1CC[C@@H]2CN(Cc3cccnc3)S(=O)(=O)[C@@H]2CC1 | -93.6% |
| NC1(c2nc(C(F)(F)F)cc(=O)[nH]2)CCCC1 | 19.1% |
| O=C(Nc1ccccc1)N1CCC(n2cc3[nH]cccc-3c2=O)CC1 | -3.73% |
| COCCN1C(=O)[C@@H]2CC[C@H]1CN(S(=O)(=O)c1cccc(Cl)c1)C2 | 20.5% |
| COc1ccc(C2CC(=O)c3c(O)cc(O)cc3O2)cc1O (stereo unspecified) | -2.66% |
